Data: ChEMBL document CHEMBL1131326, “Design, synthesis, and antiviral evaluations of 1-(substituted benzyl)-2-substituted-5,6-dichlorobenzimidazoles as nonnucleoside analogues of 2,5,6-trichloro-1-(beta-D-ribofuranosyl)benzimidazole” (J Med Chem, 1998)
Each block holds one molecule with its values, some of them ahead of it.

How the values were obtained:
CEM-SS [1] = assay: Cytotoxicity against CEM-SS cells in terms of incorporation of [3H]dThd; type: functional, cell-based; conditions: Homo sapiens
Summary of the method: (§1)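 DNA synthesis in CEM-SS cells measured as uptake of [³H]dThd into total acid-precipitable material; results averaged from duplicate experiments.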

[2] = system: Human immunodeficiency virus 1; assay: Activity against HIV-1 by syncytial plaque assay performed in duplicate using CEM-SS cells; type: functional, organism-based; conditions: Human immunodeficiency virus 1, CEM-SS
Summary of the method: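 Syncytial plaque assay: poly-L-lysine-adherent CEM-SS cells infected with HIV-1 strain IIIB with or without compound at selected concentrations; syncytial plaques counted at 30-fold magnification 7 days postinfection; duplicate. IC50 from linear regression of percent inhibition against log concentration.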

[3] = system: Human immunodeficiency virus 1; assay: (§2) Compound was tested for antiviral activity against matched pairs of HIV-1 resistant to AZT; type: functional, organism-based
Summary of the method: (§3)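 Matched clinical pairs of AZT-sensitive and AZT-resistant HIV-1 (C-691/G762 or H-112/G910, depending on compound series) were tested by syncytial plaque assay in duplicate sets on poly-L-lysine-adherent CEM-SS cells. Syncytial plaques were counted at 30-fold magnification 7 days postinfection. IC50 came from regression of percent inhibition versus log concentration, averaged over duplicate experiments.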

[4] = system: Human immunodeficiency virus 1; assay: (§4) Compound was tested for antiviral activity against matched pairs of HIV-1 sensitive to AZT; type: functional, organism-based; summary of the method: as §3
[5] = system: Human immunodeficiency virus 1; assay: (§5) Compound was tested for antiviral activity against HIV-1 resistant to TIBO A-17; type: functional, organism-based
Summary of the method: (§6)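 Syncytial plaque assay in duplicate sets on CEM-SS cells made adherent with poly-L-lysine. Virus was the A17 HIV-1 variant, resistant to nonnucleoside RT inhibitors including TIBO, or HIV-2, both from the AIDS Research and Reference Program. Infection was in the presence or absence of compound; syncytial plaques were counted at 30-fold magnification 7 days postinfection. IC50 came from linear regression of percent inhibition against log concentration.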

Human betaherpesvirus 5 [6] = assay: Antiviral activity against human cytomegalovirus (HCMV) by plaque reduction assay; type: functional, organism-based
Summary of the method: (§7)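 HFF monolayers infected with about 100 pfu/cm² of HCMV Towne (isolate Po); after adsorption, compound in growth medium added to duplicate wells at four to eight concentrations.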

HFF = assay: Visual cytotoxicity scored on HFF cells at a time of HCMV plaque enumeration; type: functional, cell-based; conditions: Homo sapiens
Summary of the method: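 Cytotoxicity in stationary HFF cells scored by microscopic inspection of cells not affected by virus, at time of HCMV plaque enumeration, in the plaque-assay plates.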

[7] = system: Human immunodeficiency virus 2; assay: Compound was tested for antiviral activity against HIV-2; type: functional, organism-based
KB = assay: Inhibition of KB cell growth determined by quadruplicate assays; type: functional, cell-based; conditions: Homo sapiens
Summary of the method: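 KB cells seeded at 3000-5000/well, overnight at 37 °C, then compound in quadruplicate at six to eight concentrations for 48 h (about two doublings) in CO₂. Cells fixed in 95% ethanol, stained with 0.1% crystal violet, dye eluted with acidified ethanol and read at 570 nm; IC50 by regression vs log concentration.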

Human alphaherpesvirus 1 = assay: Antiviral activity against herpes simplex virus type-1 (HSV-1); type: functional, organism-based
Summary of the method: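 BSC-1 cells (10 000/well, MEM(E) + 10% calf serum) incubated overnight, then given drug in quadruplicate plus HSV-1 KOS at 100 pfu/well; 3 days at 37 °C. ELISA with HRP-conjugated rabbit anti-HSV-1 antibody, TMB substrate, stopped with H₂SO₄, absorbance at 450 and 570 nm; IC50 by regression of % absorbance reduction vs log concentration.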

[8] = as §5; type: functional, Human immunodeficiency virus 1; summary of the method: as §6
[9] = as §2; type: functional, Human immunodeficiency virus 1; summary of the method: as §3
[10] = as §4; type: functional, Human immunodeficiency virus 1
[11] = system: Human immunodeficiency virus 2; assay: Compound was tested for antiviral activity against HIV-2
CEM-SS [12] = assay: Compound was tested for activity against HIV-1 by syncytial plaque assay performed in duplicate using CEM-SS cells; type: functional, cell-based; conditions: Homo sapiens
Summary of the method: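 CEM-SS cells made adherent with poly-L-lysine, infected with HIV-1 strain IIIB with or without selected compound concentrations; duplicate sets. Syncytial plaques counted at 30-fold magnification 7 days post-infection. Percent inhibition regressed linearly against log concentration to give IC50; zidovudine positive control in all assays. Values averaged over duplicate or triplicate experiments.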

CEM-SS [13] = assay: Compounds were tested for cytotoxicity against CEM-SS cells in terms of incorporation of [3H]dThd; type: functional, cell-based; conditions: Homo sapiens; summary of the method: as §1
[14] = Compound was tested for antiviral activity against HIV resistant to TIBO A-17; type: functional, Human immunodeficiency virus 1; summary of the method: as §6
[15] = system: Human immunodeficiency virus 1; assay: Compound was tested for antiviral activity against HIV-1 resistant to AZT; type: functional, organism-based; summary of the method: as §3
[16] = system: Human immunodeficiency virus 1; assay: Compound was tested for antiviral activity against HIV-1 sensitive to AZT; type: functional, organism-based; summary of the method: as §3
Human betaherpesvirus 5 [17] = assay: Compound was tested for antiviral activity against human cytomegalovirus (HCMV) by plaque reduction assay; type: functional, organism-based; summary of the method: as §7

Structure (SMILES): O=[N+]([O-])c1cccc(Cn2c(Br)nc3cc(Cl)c(Cl)cc32)c1
IC50 (CEM-SS [1]): > 100 µM | IC50 [2]: 5.3 µM | IC50 [3]: 11 µM | IC50 [4]: 8.7 µM | IC50 [5]: 1 µM | IC50 (Human betaherpesvirus 5 [6]): > 100 µM | IC50 (HFF): > 100 µM | IC50 [7]: 28 µM | IC50 (KB): 150 µM

Structure (SMILES): Cc1cccc(Cn2c(Cl)nc3cc(Cl)c(Cl)cc32)c1
IC50 (CEM-SS [1]): > 100 µM | IC50 [2]: 14 µM | IC50 (Human betaherpesvirus 5 [6]): > 100 µM | IC50 (Human alphaherpesvirus 1): > 100 µM | IC50 [8]: 16 µM | IC50 (HFF): > 100 µM | IC50 [9]: 13 µM | IC50 [7]: > 30 µM | IC50 (KB): > 100 µM | IC50 [10]: 37 µM

Structure (SMILES): Fc1ccc(Cn2c(Cl)nc3cc(Cl)c(Cl)cc32)cc1
IC50 (CEM-SS [1]): > 100 µM | IC50 [2]: 37 µM | IC50 [5]: 19 µM | IC50 (Human betaherpesvirus 5 [6]): > 100 µM | IC50 (Human alphaherpesvirus 1): > 100 µM | IC50 (HFF): > 100 µM | IC50 (KB): > 100 µM | IC50 [11]: > 30 µM

IC50 (CEM-SS [12]): 0.0026 µM
Structure (SMILES): Cc1cn([C@H]2C[C@H](N=[N+]=[N-])[C@@H](CO)O2)c(=O)[nH]c1=O [ZIDOVUDINE]
IC50 (CEM-SS [13]): 1.9 µM

Structure (SMILES): Clc1ccc(Cn2c(Cl)nc3cc(Cl)c(Cl)cc32)cc1
IC50 (CEM-SS [12]): 9.1 µM | IC50 (CEM-SS [1]): > 100 µM | IC50 (Human betaherpesvirus 5 [6]): > 100 µM | IC50 (Human alphaherpesvirus 1): > 100 µM | IC50 [8]: 19 µM | IC50 (HFF): > 100 µM | IC50 [9]: 255 µM | IC50 [7]: > 30 µM | IC50 (KB): > 100 µM | IC50 [10]: 30 µM

Structure (SMILES): O=[N+]([O-])c1ccc(Cn2c(Br)nc3cc(Cl)c(Cl)cc32)cc1
IC50 (CEM-SS [1]): > 100 µM | IC50 [2]: 14 µM | IC50 (Human betaherpesvirus 5 [6]): > 100 µM | IC50 [14]: 11 µM | IC50 (HFF): > 100 µM | IC50 [9]: 6.9 µM | IC50 [7]: 66 µM | IC50 (KB): 40 µM | IC50 [10]: 11 µM

Structure (SMILES): Cc1cccc(Cn2c(Br)nc3cc(Cl)c(Cl)cc32)c1
IC50 (CEM-SS [1]): > 100 µM | IC50 [2]: 3.5 µM | IC50 [15]: 9 µM | IC50 [5]: 17 µM | IC50 [16]: 8.7 µM | IC50 (Human betaherpesvirus 5 [6]): > 100 µM | IC50 (HFF): > 100 µM | IC50 [7]: 143 µM

IC50 (Human alphaherpesvirus 1): > 100 µM | IC50 (Human betaherpesvirus 5 [17]): 18 µM | IC50 (KB): 60 µM
Structure (SMILES): Clc1cc2nc(NC3CC3)n(Cc3ccccc3)c2cc1Cl
IC50 (HFF): 33 µM
